Test results taken from ChEMBL document CHEMBL1159045, “Design and pharmacophore modeling of biaryl methyl eugenol analogs as breast cancer invasion inhibitors” (Bioorg Med Chem, 2010).

Tests used:
MDA-MB-231 [1] = assay: Antiinvasive activity in human MDA-MB-231 cells assessed as cell invasion at 4 uM by BME cell invasion assay; format: functional
How it was run: (§1)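 Cultrex 96-well BME invasion kit, Boyden-type chamber with 8 µm PET membrane coated with basement membrane extract; MDA-MB-231 cells exposed to 1–4 μM for 24 h, 10% FBS as chemoattractant in the lower chamber. Invaded cells labelled with calcein-AM and read at ex 485/em 520 nm. RFU converted to cell number by standard curve. % invasion = cells through BME / cells migrating through uncoated membrane. Colchicine as positive control, DMSO vehicle.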

MDA-MB-231 [2] = assay: Antiinvasive activity in human MDA-MB-231 cells by BME cell invasion assay; format: functional, cell-based; how it was run: as §1
MDA-MB-231 [3] = assay: Cytotoxicity against human MDA-MB-231 cells at 10 to 50 uM after 75 hrs by MTT assay; format: cell-based; conditions: mda-mb-231, 72 h, in the assay text read “72 hrs” for “75 hrs”
How it was run: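 MDA-MB-231 seeded at 15,000 cells/well and stabilized 24 h at 37 °C, 5% CO2. Triplicate doses applied for 72 h at 37 °C, 5% CO2, 85% humidity. MTT (2.5 mg/mL) added for 4 h, then formazan dissolved overnight at rt in the dark with detergent reagent. OD at 570 nm against a cell-free blank; cells/well from calibration curve. Colchicine positive control, DMSO vehicle.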

MCF7 = assay: Cytotoxicity against human MCF7 cells at 10 to 50 uM after 75 hrs by MTT assay; format: cell-based; conditions: mcf7, 72 h, in the assay text read “72 hrs” for “75 hrs”
How it was run: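 MCF-7 seeded at 12,000 cells/well and stabilized 24 h at 37 °C, 5% CO2. Treated in triplicate for 72 h at 37 °C, 5% CO2, 85% humidity. MTT (2.5 mg/mL) added for 4 h, then formazan dissolved in isopropanol overnight at rt in the dark. OD read at 570 nm against a cell-free blank; cell number from calibration curve. Colchicine positive control, DMSO vehicle.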

MDA-MB-231 [4] = assay: Antiinvasive activity in human MDA-MB-231 cells assessed as cell invasion at 2 uM by BME cell invasion assay; format: functional; how it was run: as §1

Compound	Activity (MDA-MB-231 [1])	Activity (MDA-MB-231 [2])	Activity (MDA-MB-231 [3])	Activity (MCF7)	Activity (MDA-MB-231 [4])
COc1ccc(/C=C/Cc2cc(OC)c(OC)c(OC)c2)cc1OC	11%	Dose-dependent effect	Non-toxic	–	–
COc1ccc(C/C=C/c2ccc(OC)c(OC)c2)cc1	–	Dose-dependent effect	Non-toxic	–	–
COc1ccc(C(=O)CCc2cc(OC)c(OC)c(OC)c2)cc1OC	–	Dose-dependent effect	Non-toxic	–	–
COc1ccc(C/C=C/c2cc(OC)c(OC)c(OC)c2)cc1OC	–	Dose-dependent effect	Non-toxic	–	–
COc1ccc(C/C=C/c2c(C)cccc2C)cc1OC	–	Dose-dependent effect	Non-toxic	–	–
COc1ccc(/C=C/Cc2ccccc2OC(C)=O)cc1OC	–	Dose-dependent effect	Non-toxic	Non-toxic	–
COc1ccccc1C/C=C/c1ccc(OC)c(OC)c1	–	Dose-dependent effect	Non-toxic	–	–
C=C(Cc1ccc(OC)c(OC)c1)c1ccc(OC)cc1	–	Dose-dependent effect	Non-toxic	–	–
COc1ccc(C/C=C\c2ccccc2OC(C)=O)cc1OC	9%	Dose-dependent effect	Non-toxic	Non-toxic	–
C=C(Cc1ccc(OC)c(OC)c1)c1ccccc1OC(C)=O	–	Dose-dependent effect	Non-toxic	Non-toxic	–
COc1ccc(/C=C\Cc2c(C)cccc2C)cc1OC	–	Dose-dependent effect	Non-toxic	–	–
C=C(Cc1ccc(OC)c(OC)c1)c1cc(OC)c(OC)c(OC)c1	–	Dose-dependent effect	Non-toxic	–	–
COc1ccc(/C=C/Cc2ccc(OC)c(OC)c2)cc1	13.7%	Dose-dependent effect	Non-toxic	–	–
COc1cc2c(c(OC)c1OC)-c1ccc(OC)c(=O)cc1[C@@H](NC(C)=O)CC2 [COLCHICINE]	8.9%	–	–	–	–
COc1ccc(C(=O)/C=C/c2cc(OC)c(OC)c(OC)c2)cc1OC	–	Dose-dependent effect	Non-toxic	–	8.5%
